{
  "source": "paper PMC3729352",
  "about": "(Pharmacological research : the official journal of the …, 2011)",
  "key": {"[1]": {"biological_target": "T1, ABCG2 (Mus musculus, UniProt Q7TMS5)", "T1 sequence (Q7TMS5 1-657)": "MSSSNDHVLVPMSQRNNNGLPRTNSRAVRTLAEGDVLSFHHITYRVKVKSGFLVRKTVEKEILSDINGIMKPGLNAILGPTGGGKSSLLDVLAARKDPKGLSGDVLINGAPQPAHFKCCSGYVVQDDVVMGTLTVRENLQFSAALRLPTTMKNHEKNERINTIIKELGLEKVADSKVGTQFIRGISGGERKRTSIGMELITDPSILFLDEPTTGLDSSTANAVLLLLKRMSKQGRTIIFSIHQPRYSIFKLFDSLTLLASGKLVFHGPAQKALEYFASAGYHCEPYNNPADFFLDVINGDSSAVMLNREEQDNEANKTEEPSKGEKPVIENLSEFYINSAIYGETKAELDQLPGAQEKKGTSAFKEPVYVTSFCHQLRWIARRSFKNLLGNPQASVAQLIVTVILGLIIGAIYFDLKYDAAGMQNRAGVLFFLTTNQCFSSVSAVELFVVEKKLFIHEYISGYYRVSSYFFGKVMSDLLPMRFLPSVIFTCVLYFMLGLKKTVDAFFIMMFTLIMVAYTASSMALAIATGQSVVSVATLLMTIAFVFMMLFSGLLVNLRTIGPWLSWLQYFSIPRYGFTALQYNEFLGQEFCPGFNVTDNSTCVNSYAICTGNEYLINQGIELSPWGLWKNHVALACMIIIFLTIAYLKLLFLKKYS", "format": "in vivo", "conditions": "Ko143 0, 1, 3 and 10 mg-kg^−1 i.p., 20 min prior to URB937 25 mg-kg^−1 s.c., ex vivo 1 h after URB937"}, "[2]": {"biological_target": "T2, mouse Abcg2 (Mus musculus, UniProt Q7TMS5)", "T2 sequence (Q7TMS5 1-657)": "T1 sequence (Q7TMS5 1-657)", "experiment": "Transepithelial transport across MDCKII monolayers over-expressing mouse Abcg2", "format": "in vitro ADME"}, "[3]": {"biological_target": "T3, human ABCG2 (Homo sapiens, UniProt Q9UNQ0)", "T3 sequence (Q9UNQ0 1-655)": "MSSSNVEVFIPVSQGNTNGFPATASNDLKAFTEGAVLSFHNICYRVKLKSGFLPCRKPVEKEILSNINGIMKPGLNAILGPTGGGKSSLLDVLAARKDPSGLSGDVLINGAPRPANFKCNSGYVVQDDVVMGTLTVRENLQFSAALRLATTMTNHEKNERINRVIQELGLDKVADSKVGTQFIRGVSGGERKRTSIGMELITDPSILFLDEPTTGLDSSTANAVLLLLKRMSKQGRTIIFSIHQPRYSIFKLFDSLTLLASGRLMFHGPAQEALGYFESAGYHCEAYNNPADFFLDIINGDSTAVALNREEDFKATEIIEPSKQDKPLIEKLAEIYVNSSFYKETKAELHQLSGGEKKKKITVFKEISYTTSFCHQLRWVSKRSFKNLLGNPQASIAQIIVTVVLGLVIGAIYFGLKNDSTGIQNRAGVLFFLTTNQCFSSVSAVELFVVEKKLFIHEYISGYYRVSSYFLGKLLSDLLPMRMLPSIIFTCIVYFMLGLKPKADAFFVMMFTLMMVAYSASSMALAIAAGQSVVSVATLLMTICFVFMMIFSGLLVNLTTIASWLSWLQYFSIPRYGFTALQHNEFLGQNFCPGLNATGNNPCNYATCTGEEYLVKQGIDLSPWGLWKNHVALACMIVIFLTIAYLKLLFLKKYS"}, "[4]": {"experiment": "Plasma and tissue levels of URB937 in wild-type and Abcg2-/- mice", "format": "in vivo, mouse", "conditions": "25 mg-kg^−1 s.c., mean ± SEM; for Level of URB937 in brain / Level of URB937 in kidney / Level of URB937 in liver / Level of URB937 in spinal cord: 1 h; for concentration at 1 h: mouse, plasma, sc, 25 mg-kg^−1, Level of URB937 in plasma", "in_short": "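Dosing: test compound 25 mg-kg−1 s.c. in saline/PEG400/Tween-80 (18:1:1) to Abcg2−/− (n = 4) and wild-type littermates (n = 5); killed at 1 h. Plasma obtained by cardiac puncture and spun 2000 × g. Tissue homogenates and plasma extracted with methanol/chloroform (1:2) containing internal standard. Analysis by ESI-LC/MS on a C18 column with a methanol/water gradient (0.25% acetic acid, 5 mM ammonium acetate) at m/z 377; mean ± SEM.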"}, "[5]": {"biological_target": "T4, FAAH (Mus musculus, UniProt O08914)", "T4 sequence (O08914 1-579)": "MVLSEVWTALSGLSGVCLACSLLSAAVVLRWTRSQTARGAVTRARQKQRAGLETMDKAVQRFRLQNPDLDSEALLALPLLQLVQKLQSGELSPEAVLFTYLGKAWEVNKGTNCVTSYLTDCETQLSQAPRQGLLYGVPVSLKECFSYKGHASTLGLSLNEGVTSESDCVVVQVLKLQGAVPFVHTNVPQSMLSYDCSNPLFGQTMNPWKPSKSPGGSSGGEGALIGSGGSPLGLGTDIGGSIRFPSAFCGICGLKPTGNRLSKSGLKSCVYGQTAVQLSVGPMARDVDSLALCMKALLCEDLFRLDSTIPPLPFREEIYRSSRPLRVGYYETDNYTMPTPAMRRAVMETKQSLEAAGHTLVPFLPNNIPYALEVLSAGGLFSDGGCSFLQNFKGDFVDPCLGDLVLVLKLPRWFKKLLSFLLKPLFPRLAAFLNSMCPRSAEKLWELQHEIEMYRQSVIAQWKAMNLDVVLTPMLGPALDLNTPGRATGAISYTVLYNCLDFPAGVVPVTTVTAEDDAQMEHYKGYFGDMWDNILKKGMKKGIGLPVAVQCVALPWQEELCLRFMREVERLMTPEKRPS", "experiment": "Ex vivo FAAH activity in tissues of wild-type and Abcg2-/- mice after URB937", "conditions": "URB937 25 mg-kg^−1 s.c., 1 h", "in_short": "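Male Abcg2−/− mice (n = 4) and wild-type FVB littermates (n = 5), 9–13 weeks, given test compound at 25 mg-kg−1 s.c. in saline/PEG400/Tween-80 (18:1:1). Killed 1 h later; tissues homogenized in 50 mM Tris-HCl pH 7.5 with 0.32 M sucrose. FAAH assay: 37°C, 30 min, 0.05% BSA, 50 µg protein (100 µg liver), 10 µM anandamide plus [3H]-anandamide. Read-out: aqueous-phase scintillation counting; mean ± SEM.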"}, "[6]": {"experiment": "Transepithelial transport across MDCKII parental monolayers", "format": "in vitro ADME, canine", "conditions": "dog, MDCK"}, "[7]": {"biological_target": "T4, FAAH", "conditions": "cited from earlier work"}},
  "data": [
    {"smiles": "COc1ccc2c3c([nH]c2c1)[C@H](CC(C)C)N1C(=O)[C@H](CCC(=O)OC(C)(C)C)NC(=O)[C@@H]1C3", "note": "[Ko143, reference compound]", "values": [
      {"measurement": "brain FAAH activity", "setting": "[1]", "value": "dose-dependent decrease"},
      {"measurement": "inhibition of Abcg2-mediated transport of URB937", "setting": "[2]; Ko143 1 µM, URB937 5 µM, MDCKII-Abcg2", "value": "completely inhibited"}
    ]},
    {"smiles": "NC(=O)c1cccc(-c2cc(OC(=O)NC3CCCCC3)ccc2O)c1", "note": "[URB937, cyclohexylcarbamic acid 3'-carbamoyl-6-hydroxybiphenyl-3-yl ester]", "values": [
      {"measurement": "increase of relative transport ratio by over-expression vs parental cells", "setting": "[3]", "value": "~10", "unit": "folds"},
      {"measurement": "Level of URB937 in brain", "setting": "[4]; Abcg2^−/− mice", "value": "1.15 ± 0.04", "unit": "pmol/mg"},
      {"measurement": "Level of URB937 in kidney", "setting": "[4]; Abcg2^−/− mice", "value": "34.97 ± 0.35", "unit": "pmol/mg"},
      {"measurement": "Level of URB937 in liver", "setting": "[4]; Abcg2^−/− mice", "value": "7.75 ± 2.3", "unit": "pmol/mg"},
      {"measurement": "Level of URB937 in spinal cord", "setting": "[4]; Abcg2^−/− mice", "value": "0.80 ± 0.10", "unit": "pmol/mg"},
      {"measurement": "concentration at 1 h", "setting": "[4]; Abcg2^−/− mice", "value": "6.95 ± 0.9", "unit": "µM"},
      {"measurement": "concentration at 1 h", "setting": "[4]; wild-type mice", "value": "8.34 ± 1.7", "unit": "µM"},
      {"measurement": "Level of URB937 in brain", "setting": "[4]; wild-type mice", "value": "0.46 ± 0.12", "unit": "pmol/mg"},
      {"measurement": "Level of URB937 in kidney", "setting": "[4]; wild-type mice", "value": "33.88 ± 3.3", "unit": "pmol/mg"},
      {"measurement": "Level of URB937 in liver", "setting": "[4]; wild-type mice", "value": "7.51 ± 3.1", "unit": "pmol/mg"},
      {"measurement": "Level of URB937 in spinal cord", "setting": "[4]; wild-type mice", "value": "0.29 ± 0.04", "unit": "pmol/mg"},
      {"measurement": "efflux ratio at 4 h, 5 µM", "setting": "[2]; mouse", "value": 13.6},
      {"measurement": "increase of relative transport ratio by over-expression vs parental cells", "setting": "[2]; mouse Abcg2 over-expression", "value": "~10", "unit": "folds"},
      {"measurement": "reduction in FAAH activity in brain and spinal cord", "setting": "[5]; Abcg2^−/− mice compared to wild-type", "value": 80, "unit": "%"},
      {"measurement": "FAAH activity in liver and kidney tissue", "setting": "[5]; wild-type and Abcg2^−/− mice", "value": "nearly abolished"},
      {"measurement": "inhibition of FAAH activity in CNS", "setting": "[5]; wild-type mice", "value": "almost no inhibition"},
      {"measurement": "efflux ratio at 4 h, 5 µM", "setting": "[6]", "value": 1.5},
      {"measurement": "potency at inhibiting FAAH activity in mouse liver relative to mouse brain", "setting": "[7]; mouse liver vs mouse brain", "value": 400, "unit": "times"},
      {"measurement": "half-maximal effective dose (ID50), liver FAAH activity", "setting": "[7]; systemic administration in mice, liver", "value": 0.1, "unit": "mg/kg"},
      {"measurement": "FAAH activity in forebrain, hypothalamus and spinal cord", "setting": "[7]; systemic administration in mice", "value": "fails to alter"}
    ]}
  ]
}
